Experimental data from ChEMBL document CHEMBL1275556, “High prevalence of plasmid-mediated quinolone resistance genes qnr and aac(6')-Ib-cr in clinical isolates of Enterobacteriaceae from nine teaching hospitals in China” (2008).
Values after ≈ are worked out from the molar mass of the structure shown.

Experiments:
[1] = test system: Escherichia coli; assay: Antimicrobial activity against aac(6')-Ib-cr-negative Escherichia coli PU12T harboring wild-type GyrA, GyrB, ParC and qnrS genes by agar dilution method; type: functional
How it was run: (§1)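 MICs were determined by the CLSI agar dilution method (M7-A7) and interpreted against CLSI M100-S17 breakpoints.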

[2] = test system: Citrobacter freundii; assay: Antimicrobial activity against aac(6')-Ib-cr-positive Citrobacter freundii PU55 harboring GyrA T83I, ParC S80I mutant, wild-type GyrB, qnrA genes by agar dilution method; type: functional; how it was run: as §1
[3] = test system: Citrobacter freundii; assay: Antimicrobial activity against aac(6')-Ib-cr-positive Citrobacter freundii PU55T harboring wild-type GyrA, ParC, GyrB and qnrA genes by agar dilution method
[4] = test system: Enterobacter cloacae; assay: Antimicrobial activity against aac(6')-Ib-cr-negative Enterobacter cloacae SH39 harboring GyrA S83I, ParC S80I mutant, wild-type GyrB and qnrA genes by agar dilution method; type: functional
[5] = test system: Enterobacter cloacae; assay: Antimicrobial activity against aac(6')-Ib-cr-negative Enterobacter cloacae SH39T harboring qnrA gene by agar dilution method; type: functional
[6] = test system: Klebsiella pneumoniae; assay: Antimicrobial activity against aac(6')-Ib-cr-negative Klebsiella pneumoniae SY22 harboring GyrA S83I, ParC S80I mutant, wild-type GyrB and qnrS genes by agar dilution method; type: functional; how it was run: as §1
[7] = test system: Klebsiella pneumoniae; assay: Antimicrobial activity against aac(6')-Ib-cr-negative Klebsiella pneumoniae SY22T harboring qnrS gene by agar dilution method; type: functional; how it was run: as §1
[8] = test system: Klebsiella pneumoniae; assay: Antimicrobial activity against aac(6')-Ib-cr-positive Klebsiella pneumoniae SY26 harboring GyrA S83I, ParC S80I mutant, wild-type GyrB and qnrB genes by agar dilution method; type: functional
How it was run: (§2)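 MICs were determined on clinical isolates by CLSI agar dilution (M7-A7) and interpreted against CLSI M100-S17 breakpoints.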

[9] = test system: Klebsiella pneumoniae; assay: Antimicrobial activity against aac(6')-Ib-cr-positive Klebsiella pneumoniae SY26T harboring wild-type GyrA, ParC, GyrB and qnrB genes by agar dilution method; type: functional
How it was run: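 Transconjugants were made by conjugating a qnr/aac(6')-Ib-cr donor with azide-resistant E. coli J53. MICs were read by CLSI agar dilution (M7-A7) and interpreted per M100-S17.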

[10] = test system: Citrobacter freundii; assay: Antimicrobial activity against aac(6')-Ib-cr-positive Citrobacter freundii TJ15 harboring GyrA T83I, ParC S80I mutant, wild-type GyrB, qnrB genes by agar dilution method; type: functional; how it was run: as §1
[11] = test system: Citrobacter freundii; assay: Antimicrobial activity against aac(6')-Ib-cr-positive Citrobacter freundii TJ15T harboring wild-type GyrA, ParC, GyrB genes by agar dilution method; type: functional; how it was run: as §1
[12] = test system: Enterobacter cloacae; assay: Antimicrobial activity against aac(6')-Ib-cr-negative Enterobacter cloacae WH42 harboring wild-type GyrA, ParC, GyrB and qnrA genes by agar dilution method; type: functional
[13] = test system: Enterobacter cloacae; assay: Antimicrobial activity against aac(6')-Ib-cr-negative Enterobacter cloacae WH42T harboring qnrA gene by agar dilution method; type: functional
[14] = test system: Klebsiella pneumoniae; assay: Antimicrobial activity against aac(6')-Ib-cr-positive Klebsiella pneumoniae WH99 harboring wild-type GyrA, ParC, GyrB and qnrB genes by agar dilution method; type: functional; how it was run: as §2
[15] = test system: Klebsiella pneumoniae; assay: Antimicrobial activity against aac(6')-Ib-cr-positive Klebsiella pneumoniae WH99T harboring qnrB gene by agar dilution method; type: functional
How it was run: (§3)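 Transconjugants were made by conjugating a qnr/aac(6')-Ib-cr donor with azide-resistant E. coli J53. Selection used Trypticase soy agar with sodium azide 150 µg/ml and sulfamethoxazole 180 µg/ml. […] MICs were read by CLSI agar dilution (M7-A7) and interpreted per M100-S17.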

[16] = test system: Escherichia coli; assay: Antimicrobial activity against Escherichia coli J53 harboring wild-type GyrA, ParC, GyrB genes by agar dilution method
[17] = test system: Escherichia coli; assay: Antimicrobial activity against aac(6')-Ib-cr-negative Escherichia coli PU12 harboring GyrA S83L mutant, wild-type GyrB, ParC and qnrS genes by agar dilution method; type: functional; how it was run: as §1
[18] = test system: Escherichia coli; assay: Antimicrobial activity against aac(6')-Ib-cr-positive Escherichia coli FJ3 harboring GyrA S83L, ParC S80R mutant, wild-type GyrB and qnrB genes by agar dilution method; type: functional; how it was run: as §1
[19] = test system: Escherichia coli; assay: Antimicrobial activity against aac(6')-Ib-cr-positive Escherichia coli FJ3T harboring wild-type GyrA, ParC, GyrB and qnrB genes by agar dilution method
[20] = test system: Enterobacter cloacae; assay: Antimicrobial activity against aac(6')-Ib-cr-negative Enterobacter cloacae FJ61 harboring GyrA S83I, GyrA D87A, ParC S80I mutant, wild-type GyrB and qnrS genes by agar dilution method; type: functional
[21] = test system: Enterobacter cloacae; assay: Antimicrobial activity against aac(6')-Ib-cr-negative Enterobacter cloacae FJ61T harboring qnrS gene by agar dilution method; type: functional
[22] = test system: Enterobacter cloacae; assay: Antimicrobial activity against aac(6')-Ib-cr-positive Enterobacter cloacae FJ63 harboring GyrA S83I, GyrA D87A, ParC S80I mutant, wild-type GyrB and qnrS genes by agar dilution method; type: functional
[23] = test system: Enterobacter cloacae; assay: Antimicrobial activity against aac(6')-Ib-cr-positive Enterobacter cloacae FJ63T harboring qnrS gene by agar dilution method; type: functional
[24] = test system: Enterobacter cloacae; assay: Antimicrobial activity against aac(6')-Ib-cr-negative Enterobacter cloacae FJ67 harboring […] and qnrS genes by agar dilution method; type: functional
[25] = test system: Enterobacter cloacae; assay: Antimicrobial activity against aac(6')-Ib-cr-negative Enterobacter cloacae FJ67T harboring qnrS gene by agar dilution method; type: functional
[26] = test system: Klebsiella pneumoniae; assay: Antimicrobial activity against aac(6')-Ib-cr-positive Klebsiella pneumoniae GZ40 harboring GyrA S83I, ParC S80I mutant, wild-type GyrB and qnrB genes by agar dilution method; type: functional; how it was run: as §1
[27] = test system: Klebsiella pneumoniae; assay: Antimicrobial activity against aac(6')-Ib-cr-positive Klebsiella pneumoniae GZ40T harboring qnrB gene by agar dilution method
[28] = test system: Enterobacter cloacae; assay: Antimicrobial activity against aac(6')-Ib-cr-negative Enterobacter cloacae GZ47 harboring qnrB and qnrS genes by agar dilution method; type: functional
[29] = test system: Enterobacter cloacae; assay: Antimicrobial activity against aac(6')-Ib-cr-negative Enterobacter cloacae GZ47T harboring qnrB gene by agar dilution method; type: functional
[30] = test system: Enterobacter cloacae; assay: Antimicrobial activity against aac(6')-Ib-cr-negative Enterobacter cloacae GZ51 harboring qnrA gene by agar dilution method; type: functional
[31] = test system: Enterobacter cloacae; assay: Antimicrobial activity against aac(6')-Ib-cr-negative Enterobacter cloacae GZ51T harboring qnrA gene by agar dilution method; type: functional
[32] = test system: Citrobacter freundii; assay: Antimicrobial activity against aac(6')-Ib-cr-positive Citrobacter freundii JN1 harboring GyrA T83I, ParC S80I mutant, wild-type GyrB and qnrA genes by agar dilution method; type: functional; how it was run: as §1
[33] = test system: Citrobacter freundii; assay: Antimicrobial activity against aac(6')-Ib-cr-positive Citrobacter freundii JN1T by agar dilution method; type: functional; how it was run: as §1
[34] = test system: Klebsiella pneumoniae; assay: Antimicrobial activity against aac(6')-Ib-cr-positive Klebsiella pneumoniae JN132 harboring GyrA S83I, ParC S80I mutant, wild-type GyrB and qnrB genes by agar dilution method; type: functional; how it was run: as §2
[35] = test system: Klebsiella pneumoniae; assay: Antimicrobial activity against aac(6')-Ib-cr-positive Klebsiella pneumoniae JN132T harboring qnrB gene by agar dilution method; type: functional; how it was run: as §3
[36] = test system: Klebsiella pneumoniae; assay: Antimicrobial activity against aac(6')-Ib-cr-positive Klebsiella pneumoniae JN41 harboring GyrA S83I, ParC S80I mutant, wild-type GyrB and qnrB genes by agar dilution method; type: functional; how it was run: as §2
[37] = test system: Klebsiella pneumoniae; assay: Antimicrobial activity against aac(6')-Ib-cr-positive Klebsiella pneumoniae JN41T harboring qnrB gene by agar dilution method; type: functional; how it was run: as §3
[38] = test system: Citrobacter freundii; assay: Antimicrobial activity against aac(6')-Ib-cr-negative Citrobacter freundii JN64 harboring GyrA T83I, wild-type ParC, GyrB and qnrA genes by agar dilution method; type: functional; how it was run: as §1
[39] = test system: Citrobacter freundii; assay: Antimicrobial activity against aac(6')-Ib-cr-negative Citrobacter freundii JN64T harboring qnrA gene by agar dilution method; type: functional; how it was run: as §1
[40] = test system: Citrobacter freundii; assay: Antimicrobial activity against aac(6')-Ib-cr-positive Citrobacter freundii JS33 harboring GyrA T83I mutant, wild-type ParC, GyrB, qnrA and qnrB genes by agar dilution method; type: functional; how it was run: as §1
[41] = test system: Citrobacter freundii; assay: Antimicrobial activity against aac(6')-Ib-cr-positive Citrobacter freundii JS33T harboring qnrA gene by agar dilution method; type: functional; how it was run: as §1

## CO[C@@]1(NC(=O)Cc2cccs2)C(=O)N2C(C(=O)O)=C(COC(N)=O)CS[C@@H]21 [CEFOXITIN]
[1]
  MIC: 4 µg/mL (≈ 9.36 µM)
[2]
  MIC: > 256 µg/mL
[3]
  MIC: 2 µg/mL (≈ 4.68 µM)
[4]
  MIC: > 256 µg/mL
[5]
  MIC: 4 µg/mL (≈ 9.36 µM)
[6]
  MIC: 8 µg/mL (≈ 18.7 µM)
[7]
  MIC: 4 µg/mL (≈ 9.36 µM)
[8]
  MIC: 256 µg/mL (≈ 599 µM)
[9]
  MIC: 16 µg/mL (≈ 37.4 µM)
[10]
  MIC: 256 µg/mL (≈ 599 µM)
[11]
  MIC: 64 µg/mL (≈ 150 µM)
[12]
  MIC: > 256 µg/mL
[13]
  MIC: 2 µg/mL (≈ 4.68 µM)
[14]
  MIC: 256 µg/mL (≈ 599 µM)
[15]
  MIC: 64 µg/mL (≈ 150 µM)
[16]
  MIC: 2 µg/mL (≈ 4.68 µM)
[17]
  MIC: 4 µg/mL (≈ 9.36 µM)
[18]
  MIC: 8 µg/mL (≈ 18.7 µM)
[19]
  MIC: 2 µg/mL (≈ 4.68 µM)
[20]
  MIC: 256 µg/mL (≈ 599 µM)
[21]
  MIC: 4 µg/mL (≈ 9.36 µM)
[22]
  MIC: 256 µg/mL (≈ 599 µM)
[23]
  MIC: 4 µg/mL (≈ 9.36 µM)
[24]
  MIC: > 256 µg/mL
[25]
  MIC: 4 µg/mL (≈ 9.36 µM)
[26]
  MIC: 32 µg/mL (≈ 74.9 µM)
[27]
  MIC: 2 µg/mL (≈ 4.68 µM)
[28]
  MIC: 256 µg/mL (≈ 599 µM)
[29]
  MIC: 32 µg/mL (≈ 74.9 µM)
[30]
  MIC: > 256 µg/mL
[31]
  MIC: 4 µg/mL (≈ 9.36 µM)
[32]
  MIC: > 256 µg/mL
[33]
  MIC: 2 µg/mL (≈ 4.68 µM)
[34]
  MIC: 64 µg/mL (≈ 150 µM)
[35]
  MIC: 64 µg/mL (≈ 150 µM)
[36]
  MIC: 4 µg/mL (≈ 9.36 µM)
[37]
  MIC: 2 µg/mL (≈ 4.68 µM)
[38]
  MIC: > 256 µg/mL
[39]
  MIC: 8 µg/mL (≈ 18.7 µM)
[40]
  MIC: > 256 µg/mL
[41]
  MIC: 2 µg/mL (≈ 4.68 µM)

## Cc1cc(NS(=O)(=O)c2ccc(N)cc2)no1 [SULFAMETHOXAZOLE]
[1]
  MIC: > 256 µg/mL
[2]
  MIC: > 256 µg/mL
[3]
  MIC: > 256 µg/mL
[4]
  MIC: > 256 µg/mL
[5]
  MIC: 256 µg/mL (≈ 1010 µM)
[6]
  MIC: 64 µg/mL (≈ 253 µM)
[7]
  MIC: 16 µg/mL (≈ 63.2 µM)
[8]
  MIC: > 256 µg/mL
[9]
  MIC: > 256 µg/mL
[10]
  MIC: > 256 µg/mL
[11]
  MIC: > 256 µg/mL
[12]
  MIC: > 256 µg/mL
[13]
  MIC: > 256 µg/mL
[14]
  MIC: > 256 µg/mL
[15]
  MIC: > 256 µg/mL
[16]
  MIC: 16 µg/mL (≈ 63.2 µM)
[17]
  MIC: > 256 µg/mL
[18]
  MIC: > 256 µg/mL
[19]
  MIC: > 256 µg/mL
[20]
  MIC: 16 µg/mL (≈ 63.2 µM)
[21]
  MIC: 16 µg/mL (≈ 63.2 µM)
[22]
  MIC: > 256 µg/mL
[23]
  MIC: > 256 µg/mL
[24]
  MIC: > 256 µg/mL
[25]
  MIC: > 256 µg/mL
[26]
  MIC: > 256 µg/mL
[27]
  MIC: > 256 µg/mL
[28]
  MIC: > 256 µg/mL
[29]
  MIC: 256 µg/mL (≈ 1010 µM)
[30]
  MIC: > 256 µg/mL
[31]
  MIC: > 256 µg/mL
[32]
  MIC: 256 µg/mL (≈ 1010 µM)
[33]
  MIC: 32 µg/mL (≈ 126 µM)
[34]
  MIC: > 256 µg/mL
[35]
  MIC: > 256 µg/mL
[36]
  MIC: > 256 µg/mL
[37]
  MIC: > 256 µg/mL
[38]
  MIC: > 256 µg/mL
[39]
  MIC: > 256 µg/mL
[40]
  MIC: > 256 µg/mL
[41]
  MIC: > 256 µg/mL
